In ChEMBL document CHEMBL1145471, “Small molecule regulators of autophagy identified by an image-based high-throughput screen” (Proc Natl Acad Sci U S A, 2007):

Legend:
Type in all cases: functional
H4 [1] = test: Increase in long-lived protein degradation in human H4 cells after 4 hrs relative to control; set-up: concentration or dose not given beside the values
H4 [2] = test: Increase in long-lived protein degradation in human H4 cells after 2 hrs relative to control; set-up: concentration or dose not given beside the values
H4 [3] = test: Induction of light chain 3-GFP level in human H4 cells at 3.6 uM after 24 hrs by high throughput fluorescence microscopy relative to control
Method in brief: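 H4 cells stably expressing LC3-GFP, grown in DMEM with 10% FBS, penicillin/streptomycin and 2 mM L-glutamine at 37°C, 5% CO2. Cells were seeded in 96-well plates and exposed to library compounds at 3–12 μM for 24 h, then fixed in 4% paraformaldehyde and stained with 3 μg/ml DAPI. LC3-GFP spot number, size and intensity were measured by high-throughput fluorescence microscopy and expressed relative to DMSO. Triplicates, mean ± SD.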

H4 [4] = test: Increase in long-lived protein degradation in human H4 cells after 24 hrs relative to control; set-up: concentration or dose not given beside the values
H4 [5] = test: Increase in light chain 3-GFP+ autophagosome vesicle intensity per cell in human H4 cells at 3.6 uM after 24 hrs by high throughput fluorescence microscopy relative to control
Method in brief: (§1)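 H4 cells stably expressing LC3-GFP, seeded in 96-well plates and exposed to compound for 24 h; screening concentrations were 3–12 μM, with rapamycin 0.22 μM and bafilomycin A1 0.40 μM. Cells fixed in 4% paraformaldehyde and stained with 3 μg/ml DAPI. Number, size and intensity of LC3-GFP spots measured by high-throughput fluorescence microscopy and expressed as percent of DMSO-treated wells. Rapamycin was the positive control. Triplicate wells, mean ± SD; experiments repeated three times.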

H4 [6] = test: Decrease in FYVE-RFP+ vesicle intensity per cell in human H4 cells after 4 hrs relative to control; set-up: concentration or dose not given beside the values
Method in brief: (§2)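 H4 cells stably expressing FYVE-RFP (H4-FYVE), grown in DMEM with 10% FBS, penicillin/streptomycin and 2 mM L-glutamine at 37°C, 5% CO2, seeded in 96-well plates and exposed to compound. Fixed in 4% paraformaldehyde, nuclei stained with 3 μg/ml DAPI, FYVE-RFP+ vesicles quantified by high-throughput fluorescence microscopy against DMSO control. Triplicate wells, mean ± SD.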

H4 [7] = test: Increase in light chain 3-GFP+ autophagosome vesicle number per cell in human H4 cells at 3.6 uM after 24 hrs by high throughput fluorescence microscopy relative to control
Method in brief: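 H4 cells stably expressing LC3-GFP were grown in DMEM with 10% FBS and 2 mM L-glutamine at 37°C, 5% CO2. They were exposed to each compound for 24 h, with DMSO as negative and rapamycin as positive control. Cells were then fixed in 4% paraformaldehyde and stained with 3 μg/ml DAPI. High-throughput fluorescence imaging scored LC3-GFP spot number, size and intensity, expressed relative to DMSO. Mean ± SD of triplicates; experiments repeated three times.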

H4 [8] = test: Increase in long-lived protein degradation in human H4 cells after 1 hr relative to control; set-up: concentration or dose not given beside the values
H4 [9] = test: Decrease in FYVE-RFP+ vesicle intensity per cell in human H4 cells after 8 hrs relative to control; set-up: concentration or dose not given beside the values; method in brief: as §2
H4 [10] = test: Decrease in FYVE-RFP+ vesicle intensity per cell in human H4 cells after 2 hrs relative to control; set-up: concentration or dose not given beside the values; method in brief: as §2
H4 [11] = test: Increase in light chain 3-GFP+ autophagosome vesicle area per cell in human H4 cells at 3.6 uM after 24 hrs by high throughput fluorescence microscopy relative to control; method in brief: as §1
H4 [12] = test: Effect on FYVE-RFP+ vesicle intensity per cell in human H4 cells after 4 hrs relative to control; set-up: concentration or dose not given beside the values; method in brief: as §2
H4 [13] = test: Increase in light chain 3-GFP+ autophagosome vesicle area per cell in human H4 cells at 7.7 uM after 24 hrs by high throughput fluorescence microscopy relative to control
Method in brief: (§3)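 H4 cells stably expressing LC3-GFP, seeded in 96-well plates and exposed to compound for 24 h; fixed in 4% paraformaldehyde, nuclei stained with 3 μg/ml DAPI. Automated fluorescence microscopy scored number, size and intensity of LC3-GFP spots; values expressed relative to DMSO-treated wells, rapamycin positive control. Triplicate wells, mean ± SD; experiments repeated three times.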

H4 [14] = test: Increase in light chain 3-GFP+ autophagosome vesicle intensity per cell in human H4 cells at 7.7 uM after 24 hrs by high throughput fluorescence microscopy relative to control; method in brief: as §3
H4 [15] = test: Induction of light chain 3-GFP level in human H4 cells at 7.7 uM after 24 hrs by high throughput fluorescence microscopy relative to control
Method in brief: (§4)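 H4 cells stably expressing LC3-GFP, kept in DMEM/10% FBS at 37°C, 5% CO2, were seeded in 96-well plates and exposed to compound for 24 h. Cells were then fixed in 4% paraformaldehyde and stained with 3 μg/ml DAPI. Automated fluorescence microscopy scored the number, size and intensity of LC3-GFP spots. Values are percent of DMSO wells, in triplicate, mean ± SD. Rapamycin served as positive control.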

H4 [16] = test: Increase in light chain 3-GFP+ autophagosome vesicle number per cell in human H4 cells at 7.7 uM after 24 hrs by high throughput fluorescence microscopy relative to control; method in brief: as §4
H4 [17] = test: Effect on FYVE-RFP+ vesicle intensity per cell in human H4 cells after 8 hrs relative to control; set-up: concentration or dose not given beside the values; method in brief: as §2
H4 [18] = test: Effect on FYVE-RFP+ vesicle intensity per cell in human H4 cells after 2 hrs relative to control; set-up: concentration or dose not given beside the values; method in brief: as §2
H4 [19] = test: Increase in light chain 3-GFP+ autophagosome vesicle number per cell in human H4 cells at 6.1 uM after 24 hrs by high throughput fluorescence microscopy relative to control; method in brief: as §4
H4 [20] = test: Induction of light chain 3-GFP level in human H4 cells at 6.1 uM after 24 hrs by high throughput fluorescence microscopy relative to control; method in brief: as §4
H4 [21] = test: Increase in light chain 3-GFP+ autophagosome vesicle intensity per cell in human H4 cells at 6.1 uM after 24 hrs by high throughput fluorescence microscopy relative to control; method in brief: as §3
H4 [22] = test: Increase in light chain 3-GFP+ autophagosome vesicle area per cell in human H4 cells at 6.1 uM after 24 hrs by high throughput fluorescence microscopy relative to control; method in brief: as §3

CC[C@@]1([C@@H]2O[C@@H]([C@H]3O[C@@](O)(CO)[C@H](C)C[C@@H]3C)C[C@@H]2C)CC[C@H]([C@]2(C)CC[C@]3(C[C@H](O)[C@@H](C)[C@@H]([C@@H](C)[C@@H](OC)[C@H](C)C(=O)O)O3)O2)O1 [MONENSIN]
Activity (H4 [1]): 109.16%
Activity (H4 [2]): 123.64%
Activity (H4 [3]): 92.38%
Activity (H4 [4]): 107.54%
Activity (H4 [5]): 639.29%
Activity (H4 [6]): 66.44%
Activity (H4 [7]): 312.92%
Activity (H4 [8]): 107.28%
Activity (H4 [9]): 59.14%
Activity (H4 [10]): 81.22%
Activity (H4 [11]): 418.31%

CN1CCN(C2=Nc3cc(Cl)ccc3Nc3ccccc32)CC1 [CLOZAPINE]
Activity (H4 [1]): 11.93%
Activity (H4 [12]): 74.79%
Activity (H4 [13]): 275.5%
Activity (H4 [2]): 125.71%
Activity (H4 [14]): 350.13%
Activity (H4 [4]): 119.5%
Activity (H4 [15]): 139.18%
Activity (H4 [16]): 216.53%
Activity (H4 [8]): 115.64%
Activity (H4 [17]): 78.38%
Activity (H4 [18]): 64.04%

CC1=C2C[C@H]3[C@@H](CC=C4C[C@@H](O)CC[C@@]43C)[C@@H]2CC[C@]12O[C@@H]1C[C@H](C)CN[C@H]1[C@H]2C [CYCLOPAMINE]
Activity (H4 [19]): 313.88%
Activity (H4 [1]): 109.69%
Activity (H4 [20]): 110.76%
Activity (H4 [12]): 75.21%
Activity (H4 [2]): 111.02%
Activity (H4 [4]): 103.97%
Activity (H4 [21]): 1564.12%
Activity (H4 [8]): 91.74%
Activity (H4 [22]): 511.72%
Activity (H4 [17]): 96.38%
Activity (H4 [18]): 108.75%
